system: Rattus norvegicus; assay: Effect on DOPA accumulation in rat striatum after intraperitoneal administration of compound (10 mg/kg) and GBL, was determined and expressed as percent reversal of the increase in DOPA; assay type: functional; settings: not given
Summary of the method: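 Male Long-Evans rats given compound 10 mg/kg ip 60 min before sacrifice. GBL 750 mg/kg ip (omitted in controls) and NSD 1015 100 mg/kg ip given 30 min before sacrifice. Striatal DOPA measured by HPLC with electrochemical detection. Result is percent reversal of the GBL-induced DOPA rise, ± SEM.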

SMILES | Activity
Oc1ccc(C2=CCN(C[C@@H]3CCC=C(c4ccccc4)C3)CC2)cc1 | 0
C1=C(c2ccccc2)CCN(C[C@@H]2CCC=C(c3ccccc3)C2)C1 [CI-1007] | -66
Oc1ccc(C2=CCN(C[C@@H]3CCC=C(c4ccc(O)cc4)C3)CC2)cc1 | -8
Oc1ccc(C2=CCC[C@@H](CN3CC=C(c4ccccc4)CC3)C2)cc1 | -27

system: Mus musculus; assay: Inhibition of locomotor activity in mice was determined after intraperitoneal administration of compound; assay type: functional; settings: ip
Summary of the method: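 Mice dosed ip, then tested immediately for 1 h in darkened cylindrical photobeam chambers. Inhibition expressed relative to vehicle-treated mice. ED50 with 95% confidence range from three to six doses, 6–18 animals per dose.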

SMILES | ED50 [mg/kg]
Oc1ccc(C2=CCN(C[C@@H]3CCC=C(c4ccccc4)C3)CC2)cc1 | > 30
C1=C(c2ccccc2)CCN(C[C@@H]2CCC=C(c3ccccc3)C2)C1 [CI-1007] | 0.7
Oc1ccc(C2=CCN(C[C@@H]3CCC=C(c4ccc(O)cc4)C3)CC2)cc1 | 6.1
Oc1ccc(C2=CCC[C@@H](CN3CC=C(c4ccccc4)CC3)C2)cc1 | 0.3

system: Rattus norvegicus; assay: Effect on DOPA accumulation in rat striatum after intraperitoneal administration of compound (3 mg/kg) and GBL, was determined and expressed as percent reversal of the increase in DOPA; assay type: functional; settings: not given

SMILES | Activity
Oc1ccc(C2=CCC[C@@H](CN3CC=C(c4ccccc4)CC3)C2)cc1 | -44

molecular target: T1, D(2) dopamine receptor (Homo sapiens, UniProt P14416); assay: Binding affinity towards human Dopamine receptor D2L evaluated using [3H]N-0437; settings: not given
T1 sequence (P14416 whole entry): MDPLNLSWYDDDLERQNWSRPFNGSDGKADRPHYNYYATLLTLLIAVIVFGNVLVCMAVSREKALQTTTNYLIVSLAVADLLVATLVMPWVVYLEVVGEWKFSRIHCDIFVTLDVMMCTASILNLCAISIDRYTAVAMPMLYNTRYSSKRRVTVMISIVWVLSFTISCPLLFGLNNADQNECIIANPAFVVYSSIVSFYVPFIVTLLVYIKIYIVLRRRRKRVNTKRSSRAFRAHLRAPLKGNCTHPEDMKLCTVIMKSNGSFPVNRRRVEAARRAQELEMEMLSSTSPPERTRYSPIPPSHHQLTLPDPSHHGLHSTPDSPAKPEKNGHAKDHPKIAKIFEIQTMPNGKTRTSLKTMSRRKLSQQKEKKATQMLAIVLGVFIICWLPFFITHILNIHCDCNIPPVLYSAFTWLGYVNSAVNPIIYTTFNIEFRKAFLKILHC
Summary of the method: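 CHO-K1 membranes expressing human D2L incubated in triplicate with 1 nM [3H]N-0437 in 25 mM Tris HCl pH 7.4 with 1 mM EDTA and 6 mM MgCl2, 25 °C for 60 min. Nonspecific binding set with 1 μM haloperidol. Filtration, scintillation counting. Ki by nonlinear regression from four to six concentrations, ± SEM.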

SMILES | Ki [nM]
Oc1ccc(C2=CCN(C[C@@H]3CCC=C(c4ccccc4)C3)CC2)cc1 | 5.7
C1=C(c2ccccc2)CCN(C[C@@H]2CCC=C(c3ccccc3)C2)C1 [CI-1007] | 8.4
Oc1ccc(C2=CCN(C[C@@H]3CCC=C(c4ccc(O)cc4)C3)CC2)cc1 | 2.2
Oc1ccc(C2=CCC[C@@H](CN3CC=C(c4ccccc4)CC3)C2)cc1 | 0.2

molecular target: T2, D(4) dopamine receptor (Homo sapiens, UniProt P21917); assay: Binding affinity towards human Dopamine receptor D4.2 evaluated using [3H]spiperone; settings: not given
T2 sequence (P21917 whole entry): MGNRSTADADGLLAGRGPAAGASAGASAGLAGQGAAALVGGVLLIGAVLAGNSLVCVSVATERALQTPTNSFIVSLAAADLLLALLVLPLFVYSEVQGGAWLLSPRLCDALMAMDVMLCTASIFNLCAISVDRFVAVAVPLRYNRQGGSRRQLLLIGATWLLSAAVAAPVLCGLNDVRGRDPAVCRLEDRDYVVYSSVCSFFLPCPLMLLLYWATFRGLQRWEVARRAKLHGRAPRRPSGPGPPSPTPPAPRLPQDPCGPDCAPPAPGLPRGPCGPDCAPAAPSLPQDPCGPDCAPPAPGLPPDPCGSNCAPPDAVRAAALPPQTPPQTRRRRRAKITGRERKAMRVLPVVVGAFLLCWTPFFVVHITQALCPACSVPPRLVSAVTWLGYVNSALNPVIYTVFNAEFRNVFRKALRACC
Summary of the method: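 CHO-K1 membranes bearing human D4.2 run in triplicate with 0.2 nM [3H]spiperone in Tris HCl pH 7.4 buffer with 1.5 mM CaCl2 and 5 mM KCl, 25 °C, 60 min. Specific binding is the fraction blocked by 1 μM haloperidol. Filtration, then scintillation counting. Ki ± SEM by nonlinear regression over four to six concentrations; IC50 given where inhibition at 10 μM is below 50%.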

SMILES | Ki [nM]
Oc1ccc(C2=CCN(C[C@@H]3CCC=C(c4ccccc4)C3)CC2)cc1 | > 10000
Oc1ccc(C2=CCN(C[C@@H]3CCC=C(c4ccc(O)cc4)C3)CC2)cc1 | 68
Oc1ccc(C2=CCC[C@@H](CN3CC=C(c4ccccc4)CC3)C2)cc1 | 61.4

system: Rattus norvegicus; assay: Effect on […] in rats after intraperitoneal administration of compound (10 mg/kg) and GBL, was determined and expressed as percent reversal of the increase in DOPA; assay type: functional; settings: not given

SMILES | Activity
Oc1ccc(C2=CCN(C[C@@H]3CCC=C(c4ccccc4)C3)CC2)cc1 | 33
C1=C(c2ccccc2)CCN(C[C@@H]2CCC=C(c3ccccc3)C2)C1 [CI-1007] | -99
Oc1ccc(C2=CCN(C[C@@H]3CCC=C(c4ccc(O)cc4)C3)CC2)cc1 | -10
Oc1ccc(C2=CCC[C@@H](CN3CC=C(c4ccccc4)CC3)C2)cc1 | -100

system: Monkey; assay: Inhibition of conditioned avoidance in squirrel monkeys was determined after peroral administration of compound; assay type: functional; settings: in Saimiri, po
Summary of the method: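 Squirrel monkeys dosed orally, conditioned avoidance monitored for 6 h. Inhibition taken as percent of control avoidance responding over the 4 h peak-effect period. ED50 with 95% confidence range from three doses, eight monkeys per dose.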

SMILES | ED50 [mg/kg]
Oc1ccc(C2=CCN(C[C@@H]3CCC=C(c4ccccc4)C3)CC2)cc1 | > 2.5
C1=C(c2ccccc2)CCN(C[C@@H]2CCC=C(c3ccccc3)C2)C1 [CI-1007] | 0.63
Oc1ccc(C2=CCN(C[C@@H]3CCC=C(c4ccc(O)cc4)C3)CC2)cc1 | > 2.5
Oc1ccc(C2=CCC[C@@H](CN3CC=C(c4ccccc4)CC3)C2)cc1 | 1.34

molecular target: D(3) dopamine receptor (Homo sapiens, UniProt P35462); assay: Binding affinity towards human Dopamine receptor D3 evaluated using [3H]spiperone; settings: not given
Sequence (P35462 whole entry): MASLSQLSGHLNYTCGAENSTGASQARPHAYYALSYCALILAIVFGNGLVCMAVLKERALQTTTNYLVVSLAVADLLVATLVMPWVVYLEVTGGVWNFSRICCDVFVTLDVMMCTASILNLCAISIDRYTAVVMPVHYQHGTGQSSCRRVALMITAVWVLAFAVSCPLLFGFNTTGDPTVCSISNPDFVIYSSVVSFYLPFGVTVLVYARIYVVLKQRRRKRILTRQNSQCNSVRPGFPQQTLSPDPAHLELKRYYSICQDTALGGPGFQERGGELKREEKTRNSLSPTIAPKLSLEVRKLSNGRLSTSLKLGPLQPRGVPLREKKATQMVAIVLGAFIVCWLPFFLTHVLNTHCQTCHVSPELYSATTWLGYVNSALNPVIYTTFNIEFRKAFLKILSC

SMILES | Ki [nM]
Oc1ccc(C2=CCN(C[C@@H]3CCC=C(c4ccccc4)C3)CC2)cc1 | 56.7
Oc1ccc(C2=CCN(C[C@@H]3CCC=C(c4ccc(O)cc4)C3)CC2)cc1 | 3.4
Oc1ccc(C2=CCC[C@@H](CN3CC=C(c4ccccc4)CC3)C2)cc1 | 0.52

molecular target: T1, D(2) dopamine receptor; assay: Binding affinity towards human Dopamine receptor D2L evaluated using [3H]spiperone; settings: not given
Summary of the method: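 Human D2L expressed in CHO-K1 membranes. Labelled with 0.6 nM [3H]spiperone in triplicate in Tris HCl pH 7.4 buffer with 1 mM EDTA and 6 mM MgCl2, 60 min at 25 °C. 1 μM haloperidol defines specific binding. Bound ligand filtered and counted. Ki ± SEM from four to six concentrations by nonlinear regression.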

SMILES | Ki [nM]
Oc1ccc(C2=CCN(C[C@@H]3CCC=C(c4ccccc4)C3)CC2)cc1 | 94
Oc1ccc(C2=CCN(C[C@@H]3CCC=C(c4ccc(O)cc4)C3)CC2)cc1 | 10.3
Oc1ccc(C2=CCC[C@@H](CN3CC=C(c4ccccc4)CC3)C2)cc1 | 3.5

molecular target: T1, D(2) dopamine receptor; assay: Intrinsic activity relative to Quinpirole for human Dopamine receptor D2L was determined; settings: not given
Summary of the method: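 CHO-10001 cells transfected with human DA D2L receptor; activation read as stimulation of [3H]thymidine uptake (mitogenesis). Intrinsic activity = maximal response of compound relative to maximal response of full DA agonist quinpirole, ± SEM.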

SMILES | Activity
Oc1ccc(C2=CCN(C[C@@H]3CCC=C(c4ccccc4)C3)CC2)cc1 | 0.37
C1=C(c2ccccc2)CCN(C[C@@H]2CCC=C(c3ccccc3)C2)C1 [CI-1007] | 0.66
Oc1ccc(C2=CCN(C[C@@H]3CCC=C(c4ccc(O)cc4)C3)CC2)cc1 | 0.29
Oc1ccc(C2=CCC[C@@H](CN3CC=C(c4ccccc4)CC3)C2)cc1 | 0.62

Source: ChEMBL document CHEMBL1128721, “Identification, characterization and pharmacological profile of three metabolites of (R)-(+)-1,2,3,6-tetrahydro-4-phenyl-1-[(3-phenylcyclohexen-1-yl)methyl]pyridine (CI-1007), a dopamine autoreceptor agonist and potential antipsychotic agent” (J Med Chem, 1995)
